This is an account of results in ChEMBL document CHEMBL4118061, “Design and synthesis of potent HIV-1 protease inhibitors with (S)-tetrahydrofuran-tertiary amine-acetamide as P2-ligand: Structure-activity studies and biological evaluation” (Eur J Med Chem, 2017).

For orientation: IC50 means the concentration needed to halve the response being measured. Lower therefore signals inhibition by little substance.

This experiment addresses Protease (Human immunodeficiency virus 1, UniProt Q9YQ12). The experiment in a line: Inhibition of HIV1 protease expressed in Escherichia coli using Arg-Glu (EDANS)-Ser-GlnAsn-Tyr-Pro-Ile-Val-Gln-Lys(DABCYL)-Arg as substrate preincubated for 20 to 30 mins followed by substrate addition measured for 10 mins by FRET method. The method, boiled down: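 Wild-type HIV-1 protease, cloned and expressed in E. coli, then purified. Inhibitors were dissolved in DMSO and diluted. Reaction buffer: 0.1 M sodium acetate, 1 M NaCl, 1 mM EDTA, 1 mM DTT, 2% DMSO, 1 mg/mL BSA, pH 4.7. Enzyme and inhibitor were preincubated 20-30 min at room temperature, then substrate was added. FRET read-out was recorded for about 10 min.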

Protease, sequence (Q9YQ12 whole entry): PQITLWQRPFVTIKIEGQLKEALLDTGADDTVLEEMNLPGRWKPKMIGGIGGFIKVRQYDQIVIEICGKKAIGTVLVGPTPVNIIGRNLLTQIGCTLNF

Compound `CC(C)CN(C[C@@H](O)[C@H](Cc1ccccc1)NC(=O)CN([C@H]1CCOC1)S(C)(=O)=O)S(=O)(=O)c1ccc(OC(F)(F)F)cc1` gave a 50% inhibitory concentration (IC50) above 1000 nM.

`CC(C)CN(C[C@@H](O)[C@H](Cc1ccccc1)NC(=O)CN[C@H]1CCOC1)S(=O)(=O)c1ccc2c(c1)OCO2` displayed an IC50 of 1.65 nM. To `COc1ccc(S(=O)(=O)N(CC(C)C)C[C@@H](O)[C@H](Cc2ccccc2)NC(=O)CN(CC(=O)N(C)C)[C@H]2CCOC2)cc1` belongs 28.6 nM; to `CC(C)CN(C[C@@H](O)[C@H](Cc1ccccc1)NC(=O)CN(CC(=O)N(C)C)[C@H]1CCOC1)S(=O)(=O)c1ccc2c(c1)OCO2`, 56.9 nM. `COc1ccc(S(=O)(=O)N(CC(C)C)C[C@@H](O)[C@H](Cc2ccccc2)NC(=O)CN(CC(N)=O)[C@H]2CCOC2)cc1OC` had an IC50 of 9.9 nM. The figure for `CC(C)CN(C[C@@H](O)[C@H](Cc1ccccc1)NC(=O)CN(CC(=O)N(C)C)[C@H]1CCOC1)S(=O)(=O)c1ccc([N+](=O)[O-])cc1` is 270 nM; for `CC(C)CN(C[C@@H](O)[C@H](Cc1ccccc1)NC(=O)CN(CC(=O)N(C)C)[C@H]1CCOC1)S(=O)(=O)c1ccc(N)cc1` it is 38 nM.

`CC(C)CN(C[C@@H](O)[C@H](Cc1ccccc1)NC(=O)CN[C@H]1CCOC1)S(=O)(=O)c1ccc(CO)cc1`: the IC50 stood at 10.2 nM. Regarding `COc1ccc(S(=O)(=O)N(CC(C)C)C[C@@H](O)[C@H](Cc2ccccc2)NC(=O)CN[C@H]2CCOC2)cc1`, the concentration for half-maximal inhibition (IC50) stood at 2.23 nM. `CC(C)CN(C[C@@H](O)[C@H](Cc1ccccc1)NC(=O)CN([C@H]1CCOC1)S(C)(=O)=O)S(=O)(=O)c1ccc(CO)cc1` showed a concentration for half-maximal inhibition (IC50) of 22.7 nM. The figure for `CC(C)CN(C[C@@H](O)[C@H](Cc1ccccc1)NC(=O)CN(CC(N)=O)[C@H]1CCOC1)S(=O)(=O)c1ccc(CO)cc1` is 19.3 nM; for `CC(C)CN(C[C@@H](O)[C@H](Cc1ccccc1)NC(=O)CN[C@H]1CCOC1)S(=O)(=O)c1ccc(N)cc1` it is 4.11 nM; for `COCCN(CC(=O)N[C@@H](Cc1ccccc1)[C@H](O)CN(CC(C)C)S(=O)(=O)c1ccc(CO)cc1)[C@H]1CCOC1` it is 4.26 nM.

The compound `COCCN(CC(=O)N[C@@H](Cc1ccccc1)[C@H](O)CN(CC(C)C)S(=O)(=O)c1ccc([N+](=O)[O-])cc1)[C@H]1CCOC1` displayed an IC50 of 17.7 nM. To `CC(C)CN(C[C@@H](O)[C@H](Cc1ccccc1)NC(=O)CN(CC(=O)N(C)C)[C@H]1CCOC1)S(=O)(=O)c1ccc(CO)cc1` belongs 65 nM. Turning to `CC(C)CN(C[C@@H](O)[C@H](Cc1ccccc1)NC(=O)CN(CC(=O)N1CCOCC1)[C@H]1CCOC1)S(=O)(=O)c1ccc(OC(F)(F)F)cc1`, the IC50 stood at 910 nM. For `CC(C)CN(C[C@@H](O)[C@H](Cc1ccccc1)NC(=O)CN[C@@H]1CCOC1)S(=O)(=O)c1ccc(N)cc1`, inhibition was half-maximal at 141 nM (IC50). The figure for `COCCN(CC(=O)N[C@@H](Cc1ccccc1)[C@H](O)CN(CC(C)C)S(=O)(=O)c1ccc(OC)c(OC)c1)[C@H]1CCOC1` is 190 nM; for `COc1ccc(S(=O)(=O)N(CC(C)C)C[C@@H](O)[C@H](Cc2ccccc2)NC(=O)CN(CC(=O)N2CCOCC2)[C@H]2CCOC2)cc1OC` it is above 1000 nM; for `COCCN(CC(=O)N[C@@H](Cc1ccccc1)[C@H](O)CN(CC(C)C)S(=O)(=O)c1ccc2c(c1)OCO2)[C@@H]1CCOC1` it is 6 nM. Compound `CC(C)CN(C[C@@H](O)[C@H](Cc1ccccc1)NC(=O)CN(CC(=O)N1CCOCC1)[C@H]1CCOC1)S(=O)(=O)c1ccc([N+](=O)[O-])cc1` registered an IC50 of 98.1 nM. The figure for `CC(C)CN(C[C@@H](O)[C@H](Cc1ccccc1)NC(=O)CN(CC(N)=O)[C@H]1CCOC1)S(=O)(=O)c1ccc2c(c1)OCO2` is above 1000 nM; for `COCCN(CC(=O)N[C@@H](Cc1ccccc1)[C@H](O)CN(CC(C)C)S(=O)(=O)c1ccc2c(c1)OCO2)[C@H]1CCOC1` it is 0.77 nM; for `COc1ccc(S(=O)(=O)N(CC(C)C)C[C@@H](O)[C@H](Cc2ccccc2)NC(=O)CN[C@H]2CCOC2)cc1OC` it is 310 nM. As for `CC(C)CN(C[C@@H](O)[C@H](Cc1ccccc1)NC(=O)CN(CC(=O)N1CCOCC1)[C@H]1CCOC1)S(=O)(=O)c1ccc(N)cc1`, half-maximal inhibition (IC50) required 160 nM. The figure for `CC(C)CN(C[C@@H](O)[C@H](Cc1ccccc1)NC(=O)CN(CC(N)=O)[C@H]1CCOC1)S(=O)(=O)c1ccc([N+](=O)[O-])cc1` is 33.6 nM.

`CC(C)CN(C[C@@H](O)[C@H](Cc1ccccc1)NC(=O)CN[C@@H]1CCOC1)S(=O)(=O)c1ccc2c(c1)OCO2` gave an IC50 of 53.4 nM. To `COCCN(CC(=O)N[C@@H](Cc1ccccc1)[C@H](O)CN(CC(C)C)S(=O)(=O)c1ccc(N)cc1)[C@H]1CCOC1` belongs 0.88 nM. Consider `CC(C)CN(C[C@@H](O)[C@H](Cc1ccccc1)NC(=O)CN([C@H]1CCOC1)S(C)(=O)=O)S(=O)(=O)c1ccc(N)cc1`, for which the IC50 worked out at 59.8 nM. The figure for `CC(C)CN(C[C@@H](O)[C@H](Cc1ccccc1)NC(=O)CN(CC(N)=O)[C@H]1CCOC1)S(=O)(=O)c1ccc(N)cc1` is 57 nM; for `CC(C)CN(C[C@@H](O)[C@H](Cc1ccccc1)NC(=O)CN[C@H]1CCOC1)S(=O)(=O)c1ccc([N+](=O)[O-])cc1` it is 46.3 nM; for `COc1ccc(S(=O)(=O)N(CC(C)C)C[C@@H](O)[C@H](Cc2ccccc2)NC(=O)CN[C@@H]2CCOC2)cc1` it is 16 nM.

For the compound `CC(C)CN(C[C@@H](O)[C@H](Cc1ccccc1)NC(=O)CN([C@H]1CCOC1)S(C)(=O)=O)S(=O)(=O)c1ccc([N+](=O)[O-])cc1`, the IC50 worked out at 291 nM. In turn, `CC(C)CN(C[C@@H](O)[C@H](Cc1ccccc1)NC(=O)CN(CC(=O)N1CCOCC1)[C@H]1CCOC1)S(=O)(=O)c1ccc(CO)cc1` showed a half-inhibitory concentration (IC50) of 110 nM.

As to `CC(C)CN(C[C@@H](O)[C@H](Cc1ccccc1)NC(=O)CN(CC(N)=O)[C@H]1CCOC1)S(=O)(=O)c1ccc(OC(F)(F)F)cc1`, the midpoint of inhibition, the IC50, lay at 530 nM. Compound `CC(C)CN(C[C@@H](O)[C@H](Cc1ccccc1)NC(=O)CN[C@H]1CCOC1)S(=O)(=O)c1ccc(OC(F)(F)F)cc1` registered an IC50 of 290 nM. `COc1ccc(S(=O)(=O)N(CC(C)C)C[C@@H](O)[C@H](Cc2ccccc2)NC(=O)CN(CC(N)=O)[C@H]2CCOC2)cc1` came in with an IC50 of 20.4 nM.

The compound `COCCN(CC(=O)N[C@@H](Cc1ccccc1)[C@H](O)CN(CC(C)C)S(=O)(=O)c1ccc(OC)cc1)[C@H]1CCOC1` displayed an IC50 of 0.35 nM.

`COc1ccc(S(=O)(=O)N(CC(C)C)C[C@@H](O)[C@H](Cc2ccccc2)NC(=O)CN([C@H]2CCOC2)S(C)(=O)=O)cc1OC` showed an IC50 above 1000 nM. In turn, `COc1ccc(S(=O)(=O)N(CC(C)C)C[C@@H](O)[C@H](Cc2ccccc2)NC(=O)CN(CC(=O)N(C)C)[C@H]2CCOC2)cc1OC` displayed an IC50 above 1000 nM. Regarding `COc1ccc(S(=O)(=O)N(CC(C)C)C[C@@H](O)[C@H](Cc2ccccc2)NC(=O)CN([C@H]2CCOC2)S(C)(=O)=O)cc1`, the midpoint of inhibition, the IC50, lay at 12.6 nM. For the compound `CC(C)CN(C[C@@H](O)[C@H](Cc1ccccc1)NC(=O)CN(CC(=O)N1CCOCC1)[C@H]1CCOC1)S(=O)(=O)c1ccc2c(c1)OCO2`, 27.2 nM corresponded to half-maximal inhibition (IC50). The figure for `COCCN(CC(=O)N[C@@H](Cc1ccccc1)[C@H](O)CN(CC(C)C)S(=O)(=O)c1ccc(N)cc1)[C@@H]1CCOC1` is 22.8 nM; for `COCCN(CC(=O)N[C@@H](Cc1ccccc1)[C@H](O)CN(CC(C)C)S(=O)(=O)c1ccc(OC(F)(F)F)cc1)[C@H]1CCOC1` it is 68 nM; for `COc1ccc(S(=O)(=O)N(CC(C)C)C[C@@H](O)[C@H](Cc2ccccc2)NC(=O)CN(CC(=O)N2CCOCC2)[C@H]2CCOC2)cc1` it is 44 nM. Compound `CC(C)CN(C[C@@H](O)[C@H](Cc1ccccc1)NC(=O)CN(CC(=O)N(C)C)[C@H]1CCOC1)S(=O)(=O)c1ccc(OC(F)(F)F)cc1` had an IC50 above 1000 nM.

For `CC(C)CN(C[C@@H](O)[C@H](Cc1ccccc1)NC(=O)CN([C@H]1CCOC1)S(C)(=O)=O)S(=O)(=O)c1ccc2c(c1)OCO2`, the IC50 amounted to 22.9 nM. `COCCN(CC(=O)N[C@@H](Cc1ccccc1)[C@H](O)CN(CC(C)C)S(=O)(=O)c1ccc(OC)cc1)[C@@H]1CCOC1` came in with an IC50 of 6.85 nM.
